The structures appear in SMILES notation.

The subject of series [1] is Plasma. The series can be described thus: Plasma concentration in mouse at 30 mg/kg, po. It is filed as ADME, organism-based. The following applies: in vivo. The arrangement: dose 30 mg/kg, route oral. Put shortly: (§1)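 Male mice dosed orally at 3, 10 or 30 mg/kg in 5% transcutol/saline, 60 min before the tail suspension test. Terminal whole brain (ng/g) and plasma (ng/mL) samples taken from the test animals. Brain/plasma ratio derived from these levels.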

In series [2] the test system is Mus musculus. The series can be described thus: Toxicity in mouse assessed as increase of spontaneous locomotor activity at 10 to 30 mg/kg, po measured for 5 mins. The series is classed as organism-based. The arrangement: dose 10-30 mg/kg, route oral. The settings on record: in vivo.
Series [3] deals with Brain. The experiment in a line: Drug level in mouse brain at 3 mg/kg, po. It is filed as ADME, organism-based. The settings on record: in vivo. Set-up: dose 3 mg/kg, route oral. The method in brief: as §1
Series [4] has as its system Mus musculus. The experiment in a line: Antidepressant activity in mouse assessed as reduction of immobility time at 30 mg/kg, po after 60 mins by tail suspension test relative to control. The series is classed as functional. Set-up: scale not given: the % may be the effect or the level left. Put shortly:
(§2)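 Mouse tail suspension test, male mice (10–12 per group, blind). Single oral dose in 5% transcutol in saline, 60 min pretreatment. Immobility recorded automatically for 5 min. Compared with vehicle group. Desipramine 100 mg/kg PO used as reference. One-way ANOVA with Dunnett's post test, p < 0.05.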

Series [5] relates to Plasma. The series can be described thus: Plasma concentration in mouse at 3 mg/kg, po. The series is classed as ADME, organism-based. Set-up: dose 3 mg/kg, route oral. The following applies: in vivo. The method in brief:
as §1

Series [6] is described as follows: Ratio of drug level in brain to plasma in mouse at 30 mg/kg, po. The series is classed as ADME, organism-based. The arrangement: dose 30 mg/kg, route oral. The settings on record: brain and plasma, read-out: BPR. Put shortly:
as §1

Series [7] is described as follows: Plasma protein binding in mouse. The series is classed as ADME, cell-free. The following applies: read-out: PPB (converted). The method in brief: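 Protein binding measured with mouse plasma protein.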
For series [8], the system named is Plasma. The experiment in a line: Plasma concentration in mouse at 10 mg/kg, po. It is filed as ADME, organism-based. Set-up: dose 10 mg/kg, route oral. The settings on record: in vivo. Put shortly: as §1
In series [9] the test system is Mus musculus. The series can be described thus: Antidepressant activity in mouse assessed as reduction of immobility time at 10 mg/kg, po after 60 mins by tail suspension test relative to control. The series is classed as functional. Set-up: scale not given: the % may be the effect or the level left. The method in brief:
as §2

Series [10] deals with Brain. The experiment in a line: Drug level in mouse brain at 10 mg/kg, po. Set-up: dose 10 mg/kg, route oral. The settings on record: in vivo. It is filed as ADME, organism-based. The method in brief: as §1
For series [11], the system named is Brain. The series can be described thus: Drug level in mouse brain at 30 mg/kg, po. The arrangement: dose 30 mg/kg, route oral. The settings on record: in vivo. It is filed as ADME, organism-based. Put shortly:
as §1

In series [12] the test system is Mus musculus. The series can be described thus: Antidepressant activity in mouse assessed as reduction of immobility time at 100 mg/kg, po after 60 mins by tail suspension test relative to control. It is filed as functional. The arrangement: scale not given: the % may be the effect or the level left. Put shortly:
as §2

For another series, the target named is Cytochrome P450 3A4 (Homo sapiens, UniProt P08684). The series can be described thus: Inhibition of CYP3A4 in human liver microsomes by LC-MS/MS analysis. It is filed as ADME, Microsome. Put shortly:
(§3)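 Human liver microsomes incubated with isoform-specific substrates and compound, typically 0.1–25 μM. Metabolite formation read by LC-MS/MS, […]. IC50 calculated from the decrease in metabolite formation relative to vehicle control.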
(In general: Liver microsomes are a subcellular fraction often used to study metabolism.)

The subject of series [13] is Brain. The experiment in a line: Drug level in mouse brain assessed as (3aS,6aR)-3a-(3,4-dichlorophenyl)octahydrocyclopenta[c]pyrrole level at 30 mg/kg, po. The series is classed as ADME, organism-based. The arrangement: dose 30 mg/kg, route oral. The following applies: in vivo. The method in brief:
as §1

A short description of series [14]: Half life in mouse liver microsomes at 3 uM by LC-MS/MS analysis. The series is classed as ADME, Microsome. Put shortly: (§4)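 Human or mouse liver microsomes (0.5 mg/mL) incubated with 3 μM compound at 37 °C. Reaction started with NADPH and stopped with methanol containing internal standard. Loss of compound followed over 45 min by LC-MS/MS. Peak area ratio to internal standard plotted against time and the slope of the line taken.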

In series [15] the test system is Brain. The series can be described thus: Drug level in mouse brain assessed as (3aS,6aR)-3a-(3,4-dichlorophenyl)octahydrocyclopenta[c]pyrrole level at 3 mg/kg, po. It is filed as ADME, organism-based. Set-up: dose 3 mg/kg, route oral. The settings on record: in vivo. The method in brief:
as §1

Series [16] concerns the target Sodium-dependent dopamine transporter (Homo sapiens, UniProt Q01959). The experiment in a line: Inhibition of dopamine reuptake at DAT expressed in CHO-K1 cells. It is filed as cell-based.
Series [17] relates to Plasma. The series can be described thus: Plasma concentration in mouse assessed as (3aS,6aR)-3a-(3,4-dichlorophenyl)octahydrocyclopenta[c]pyrrole level at 3 mg/kg, po. The settings on record: in vivo. The arrangement: dose 3 mg/kg, route oral. The series is classed as ADME, organism-based. Put shortly:
as §1

In a further series the target is Cytochrome P450 2C9 (Homo sapiens, UniProt P11712). The series can be described thus: Inhibition of CYP2C9 in human liver microsomes by LC-MS/MS analysis. It is filed as ADME, Microsome. Put shortly:
as §3

Series [18] deals with Sodium-dependent serotonin transporter (Homo sapiens, UniProt P31645). The experiment in a line: Inhibition of serotonin reuptake at SERT expressed in HEK293 cells. It is filed as cell-based.
The target of a further series is T1, CYP1A (Homo sapiens, UniProt P04798+P05177).
T1 sequence (P04798 whole entry): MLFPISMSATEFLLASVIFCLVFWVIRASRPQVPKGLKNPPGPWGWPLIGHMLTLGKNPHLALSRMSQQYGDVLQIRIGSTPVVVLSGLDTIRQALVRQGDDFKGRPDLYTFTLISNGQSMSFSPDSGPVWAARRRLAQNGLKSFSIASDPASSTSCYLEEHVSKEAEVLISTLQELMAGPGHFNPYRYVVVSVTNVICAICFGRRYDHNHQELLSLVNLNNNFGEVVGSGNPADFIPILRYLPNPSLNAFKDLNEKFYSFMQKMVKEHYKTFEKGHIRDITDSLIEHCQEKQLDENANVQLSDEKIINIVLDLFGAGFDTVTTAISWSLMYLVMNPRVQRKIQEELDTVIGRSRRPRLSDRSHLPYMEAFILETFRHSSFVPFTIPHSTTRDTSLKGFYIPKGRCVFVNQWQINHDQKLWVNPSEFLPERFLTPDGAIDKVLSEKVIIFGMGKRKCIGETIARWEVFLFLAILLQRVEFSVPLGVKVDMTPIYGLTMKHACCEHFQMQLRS
T1 sequence (P05177 whole entry): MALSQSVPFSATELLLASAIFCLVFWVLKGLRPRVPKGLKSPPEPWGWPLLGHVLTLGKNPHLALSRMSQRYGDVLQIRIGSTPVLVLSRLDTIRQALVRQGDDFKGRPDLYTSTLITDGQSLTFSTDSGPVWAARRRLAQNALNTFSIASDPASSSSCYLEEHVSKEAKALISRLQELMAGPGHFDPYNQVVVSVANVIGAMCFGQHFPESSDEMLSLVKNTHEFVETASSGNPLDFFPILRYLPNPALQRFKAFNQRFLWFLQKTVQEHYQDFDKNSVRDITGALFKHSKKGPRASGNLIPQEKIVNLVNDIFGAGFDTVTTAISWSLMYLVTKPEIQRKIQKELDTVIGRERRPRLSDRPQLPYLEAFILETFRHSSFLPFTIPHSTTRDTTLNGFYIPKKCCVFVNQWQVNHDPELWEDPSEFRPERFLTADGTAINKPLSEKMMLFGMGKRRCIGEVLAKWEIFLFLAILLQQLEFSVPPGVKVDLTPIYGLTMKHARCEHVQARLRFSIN
The experiment in a line: Inhibition of CYP1A in human liver microsomes by LC-MS/MS analysis. It is filed as ADME, Microsome. Put shortly: as §3

The next series has as its target Cytochrome P450 2C19 (Homo sapiens, UniProt P33261). The experiment in a line: Inhibition of CYP2C19 in human liver microsomes by LC-MS/MS analysis. It is filed as ADME, Microsome. The method in brief:
as §3

Series [19] concerns Mus musculus. The series can be described thus: Antidepressant activity in po dosed mouse assessed as reduction of immobility time after 60 mins by tail suspension test. The series is classed as functional, organism-based. The method in brief: as §2
A further series deals with Cytochrome P450 2D6 (Homo sapiens, UniProt P10635). The series can be described thus: Inhibition of CYP2D6 in human liver microsomes by LC-MS/MS analysis. It is filed as ADME, Microsome. Put shortly: as §3
Series [20] concerns the target Sodium-dependent noradrenaline transporter (Homo sapiens, UniProt P23975). The experiment in a line: Inhibition of norepinephrine reuptake at NET expressed in MDCK cells. The series is classed as cell-based.
The nature of series [21]: Half life in human liver microsomes at 3 uM by LC-MS/MS analysis. The series is classed as ADME, Microsome. Put shortly: as §4
Series [22] relates to Plasma. The series can be described thus: Plasma concentration in mouse assessed as (3aS,6aR)-3a-(3,4-dichlorophenyl)octahydrocyclopenta[c]pyrrole level at 30 mg/kg, po. The settings on record: in vivo. The series is classed as ADME, organism-based. The arrangement: dose 30 mg/kg, route oral. The method in brief:
as §1

In series [23] the test system is Plasma. The experiment in a line: Plasma concentration in mouse assessed as (3aS,6aR)-3a-(3,4-dichlorophenyl)octahydrocyclopenta[c]pyrrole level at 10 mg/kg, po. The series is classed as ADME, organism-based. The arrangement: dose 10 mg/kg, route oral. The settings on record: in vivo. The method in brief: as §1
The nature of series [24]: Ratio of drug level in brain to plasma in po dosed mouse. The series is classed as ADME, organism-based. The settings on record: brain and plasma, read-out: BPR. Put shortly:
as §1

Series [25] has as its system Brain. The series can be described thus: Drug level in mouse brain assessed as (3aS,6aR)-3a-(3,4-dichlorophenyl)octahydrocyclopenta[c]pyrrole level at 10 mg/kg, po. The following applies: in vivo. It is filed as ADME, organism-based. Set-up: dose 10 mg/kg, route oral. Put shortly:
as §1

Sequence of Cytochrome P450 3A4 (P08684 whole entry, canonical isoform): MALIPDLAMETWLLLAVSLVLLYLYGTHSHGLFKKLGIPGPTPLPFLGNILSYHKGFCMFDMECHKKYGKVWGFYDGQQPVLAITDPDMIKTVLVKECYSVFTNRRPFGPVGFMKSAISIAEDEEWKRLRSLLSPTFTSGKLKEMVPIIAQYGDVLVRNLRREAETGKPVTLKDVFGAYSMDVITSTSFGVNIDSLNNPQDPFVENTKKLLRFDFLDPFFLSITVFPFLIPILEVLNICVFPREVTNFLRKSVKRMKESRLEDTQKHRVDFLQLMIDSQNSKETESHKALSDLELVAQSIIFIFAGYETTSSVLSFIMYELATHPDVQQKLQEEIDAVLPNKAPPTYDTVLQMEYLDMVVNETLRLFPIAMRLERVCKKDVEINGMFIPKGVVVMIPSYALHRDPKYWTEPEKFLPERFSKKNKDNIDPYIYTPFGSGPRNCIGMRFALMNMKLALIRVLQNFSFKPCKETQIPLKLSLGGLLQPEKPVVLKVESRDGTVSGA
Sequence of Cytochrome P450 2C19 (P33261 whole entry): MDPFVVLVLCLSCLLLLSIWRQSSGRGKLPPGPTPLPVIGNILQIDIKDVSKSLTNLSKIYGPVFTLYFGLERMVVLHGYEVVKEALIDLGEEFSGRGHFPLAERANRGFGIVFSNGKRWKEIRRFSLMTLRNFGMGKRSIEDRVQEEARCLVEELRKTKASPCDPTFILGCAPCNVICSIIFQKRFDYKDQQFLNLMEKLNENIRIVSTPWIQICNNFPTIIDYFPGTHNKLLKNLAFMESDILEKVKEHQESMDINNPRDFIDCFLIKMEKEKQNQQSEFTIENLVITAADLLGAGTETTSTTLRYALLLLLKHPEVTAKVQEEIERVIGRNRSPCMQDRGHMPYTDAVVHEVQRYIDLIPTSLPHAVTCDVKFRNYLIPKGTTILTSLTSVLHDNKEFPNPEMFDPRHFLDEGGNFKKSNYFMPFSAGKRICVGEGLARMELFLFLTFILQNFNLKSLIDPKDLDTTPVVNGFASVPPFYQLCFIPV
Sequence of Sodium-dependent noradrenaline transporter (P23975 whole entry): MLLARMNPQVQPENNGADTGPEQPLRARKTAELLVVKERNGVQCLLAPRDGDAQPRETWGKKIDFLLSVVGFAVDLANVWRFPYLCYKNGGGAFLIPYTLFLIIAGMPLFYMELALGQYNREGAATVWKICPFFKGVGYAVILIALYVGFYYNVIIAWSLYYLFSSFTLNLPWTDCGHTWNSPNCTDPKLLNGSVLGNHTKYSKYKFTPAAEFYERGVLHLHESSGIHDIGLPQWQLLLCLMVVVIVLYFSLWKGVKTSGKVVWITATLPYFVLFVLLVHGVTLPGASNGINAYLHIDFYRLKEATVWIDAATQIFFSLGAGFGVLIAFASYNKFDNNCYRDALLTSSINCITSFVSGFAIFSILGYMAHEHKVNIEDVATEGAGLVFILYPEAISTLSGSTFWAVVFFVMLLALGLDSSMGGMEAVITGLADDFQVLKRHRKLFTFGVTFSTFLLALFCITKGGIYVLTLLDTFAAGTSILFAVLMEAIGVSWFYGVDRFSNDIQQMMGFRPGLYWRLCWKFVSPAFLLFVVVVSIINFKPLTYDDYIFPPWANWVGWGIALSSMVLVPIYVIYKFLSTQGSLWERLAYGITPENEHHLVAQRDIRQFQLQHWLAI
Sequence of Sodium-dependent dopamine transporter (Q01959 whole entry): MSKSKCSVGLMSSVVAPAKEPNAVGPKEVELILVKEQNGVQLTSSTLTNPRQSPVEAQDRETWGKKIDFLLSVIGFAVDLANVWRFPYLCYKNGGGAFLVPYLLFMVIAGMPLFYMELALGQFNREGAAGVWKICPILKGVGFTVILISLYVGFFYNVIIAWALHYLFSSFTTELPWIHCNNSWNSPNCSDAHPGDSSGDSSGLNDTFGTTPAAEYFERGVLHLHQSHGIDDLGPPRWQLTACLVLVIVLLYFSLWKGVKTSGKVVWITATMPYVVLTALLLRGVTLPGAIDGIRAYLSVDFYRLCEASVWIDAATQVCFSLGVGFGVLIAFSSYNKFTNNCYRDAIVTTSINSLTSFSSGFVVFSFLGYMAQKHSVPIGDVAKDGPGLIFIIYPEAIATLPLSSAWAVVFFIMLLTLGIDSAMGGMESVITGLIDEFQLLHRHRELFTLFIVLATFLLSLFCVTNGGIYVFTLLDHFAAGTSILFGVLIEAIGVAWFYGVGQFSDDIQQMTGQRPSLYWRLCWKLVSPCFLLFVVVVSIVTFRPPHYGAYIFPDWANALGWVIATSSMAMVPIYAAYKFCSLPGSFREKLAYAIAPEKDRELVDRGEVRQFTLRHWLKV
Sequence of Cytochrome P450 2C9 (P11712 whole entry): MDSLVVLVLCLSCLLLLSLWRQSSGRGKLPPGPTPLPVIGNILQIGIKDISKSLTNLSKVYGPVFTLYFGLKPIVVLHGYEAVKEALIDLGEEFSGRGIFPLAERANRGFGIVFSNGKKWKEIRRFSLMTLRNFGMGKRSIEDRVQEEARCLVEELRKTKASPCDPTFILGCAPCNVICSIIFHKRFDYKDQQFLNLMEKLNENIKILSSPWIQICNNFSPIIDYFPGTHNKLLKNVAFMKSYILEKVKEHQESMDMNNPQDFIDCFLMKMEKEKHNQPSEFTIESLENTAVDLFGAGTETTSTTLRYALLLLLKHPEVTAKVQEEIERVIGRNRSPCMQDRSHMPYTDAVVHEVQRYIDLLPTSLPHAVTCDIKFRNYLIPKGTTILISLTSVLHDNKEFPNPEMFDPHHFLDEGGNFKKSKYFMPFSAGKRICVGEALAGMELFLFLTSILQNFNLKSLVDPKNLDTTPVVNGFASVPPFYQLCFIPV
Sequence of Cytochrome P450 2D6 (P10635 whole entry): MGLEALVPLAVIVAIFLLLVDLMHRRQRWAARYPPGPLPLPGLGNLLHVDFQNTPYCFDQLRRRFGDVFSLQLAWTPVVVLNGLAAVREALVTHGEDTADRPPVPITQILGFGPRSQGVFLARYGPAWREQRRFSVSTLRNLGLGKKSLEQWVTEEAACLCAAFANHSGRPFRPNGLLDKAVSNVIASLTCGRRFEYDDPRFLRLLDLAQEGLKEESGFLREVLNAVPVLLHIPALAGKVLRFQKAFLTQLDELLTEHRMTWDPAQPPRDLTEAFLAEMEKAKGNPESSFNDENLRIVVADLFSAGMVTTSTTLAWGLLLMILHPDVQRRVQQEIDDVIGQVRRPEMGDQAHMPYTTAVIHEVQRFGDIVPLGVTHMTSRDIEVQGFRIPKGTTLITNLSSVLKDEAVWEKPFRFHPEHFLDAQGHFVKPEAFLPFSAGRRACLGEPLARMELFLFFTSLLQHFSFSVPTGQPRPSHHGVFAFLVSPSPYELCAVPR
Sequence of Sodium-dependent serotonin transporter (P31645 whole entry): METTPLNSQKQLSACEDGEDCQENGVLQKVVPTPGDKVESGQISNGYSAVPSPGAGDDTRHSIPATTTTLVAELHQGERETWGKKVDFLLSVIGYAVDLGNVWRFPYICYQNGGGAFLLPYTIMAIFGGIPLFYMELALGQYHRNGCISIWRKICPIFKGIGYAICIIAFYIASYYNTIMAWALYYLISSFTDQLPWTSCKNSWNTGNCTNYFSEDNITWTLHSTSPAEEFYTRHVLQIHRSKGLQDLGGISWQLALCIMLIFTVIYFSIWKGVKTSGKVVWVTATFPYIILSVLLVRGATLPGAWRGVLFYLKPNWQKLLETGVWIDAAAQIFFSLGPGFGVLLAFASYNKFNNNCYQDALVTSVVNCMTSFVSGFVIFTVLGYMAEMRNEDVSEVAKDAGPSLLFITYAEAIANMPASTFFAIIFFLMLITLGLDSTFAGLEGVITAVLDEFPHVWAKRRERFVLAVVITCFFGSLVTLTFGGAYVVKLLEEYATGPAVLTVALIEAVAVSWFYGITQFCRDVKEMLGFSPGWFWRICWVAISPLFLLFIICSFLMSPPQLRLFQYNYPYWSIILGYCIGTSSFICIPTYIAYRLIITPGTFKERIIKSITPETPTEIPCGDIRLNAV

Regarding `Cl.Clc1ccc([C@@]23CCC[C@@H]2CNC3)cc1Cl`, the Cp in the series on Plasma [1] is 569 ng/mL; in the series with Plasma [5], 69 ng/mL; in the series on Plasma [8], 214 ng/mL. The Activity entry in the series on Mus musculus [2] is on record as “Non-toxic”; with Mus musculus [4], 42%; in the series on Mus musculus [9], 29%; in the series with Mus musculus [12] it was 25%. Besides, the Drug uptake in the series with Brain [3] came to 1747 ng/g; with Brain [10], 5950 ng/g; with Brain [11] it was 14050 ng/g. Moreover, in series [6], the Kp stood at 30. Moreover, the fraction unbound in series [7] was 0.04.

For orientation: IC50 means the concentration needed to halve the response being measured. As a reminder, the half-life is how long it takes for the measured level to halve. Regarding `CN1C[C@H]2CCC[C@@]2(c2ccc(Cl)c(Cl)c2)C1`, the IC50 on Cytochrome P450 3A4 was above 25 µM; in series [16], 0.148 µM; on Cytochrome P450 2C9, above 25 µM; in series [18], 0.00363 µM; at CYP1A, above 25 µM; against Cytochrome P450 2C19, 7.22 µM. Besides, the IC50 was 5.21 µM against Cytochrome P450 2D6 and 0.0224 µM in series [20]. Moreover, the Cp in the series on Plasma [1] turned out to be 30 ng/mL; in the series with Plasma [5] it was 2 ng/mL; in the series on Plasma [17], 69 ng/mL; with Plasma [8], 7 ng/mL; with Plasma [22], 537 ng/mL; with Plasma [23] it was 211 ng/mL. Moreover, the Drug uptake with Brain [3] is 34 ng/g; with Brain [13], 11433 ng/g; with Brain [15], 1531 ng/g; in the series on Brain [10], 113 ng/g; with Brain [11] it was 507 ng/g; in the series with Brain [25], 4762 ng/g. Also, the Activity is 31% in the series with Mus musculus [4], “Dose-dependent effect” in the series with Mus musculus [19], 25% with Mus musculus [9] and 26% with Mus musculus [12]. Further, the half-life at 3 µM came to 27 min in series [14] and 37 min in [21]. Besides, the Kp in series [24] amounted to 2.

These data come from ChEMBL document CHEMBL1811752, “Synthesis and pharmacological characterization of bicyclic triple reuptake inhibitor 3-aryl octahydrocyclopenta[c]pyrrole analogues” (J Med Chem, 2011).
